Where only a bound is given, the exact number is not on record here.

Data set [1] is described as follows: Stability in EMEM medium assessed as intact compound level incubated for 24 hrs by HPLC analysis. To be noted: read-out: Stability. In kind it is physicochemical. The gist of the method:
(§1)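 The compound was incubated 24 h in cell culture medium without cells or with SK-N-SH cells. Intact compound and 125IUdR catabolite were quantified by radio-HPLC on a C18 column at 0.8 mL/min, with a 0–95% CH3CN gradient over 50 min and 95% for 20 min.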

Data set [2] in a line: Stability in human SK-N-SH cells assessed as parent compound level after 24 hrs by HPLC analysis. To be noted: read-out: Stability. The class given is ADME, cell-based. The gist of the method: as §1
A short description of data set [3]: Half life in mouse serum by HPLC analysis. The class given is ADME, cell-free. The gist of the method:
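Radioiodinated guanidines were incubated in mouse, human or pig serum and analyzed by radio-HPLC on a C18 column at 0.8 mL/min. The gradient was 0–95% CH3CN over 50 min, then 95% for 20 min. Intact compound was fitted to monoexponential degradation to give half-life. Values are average ± std err.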

A short description of data set [4]: Half life in EMEM medium by HPLC analysis. The class given is physicochemical.
Data set [5] is described as follows: Drug uptake in human SK-N-SH cells assessed as level of 125I-incorporation into DNA incubated 1 hr followed by compound washout with non-radioactive medium/PBS and measured after 23 hrs by gamma counting method relative to control. In kind it is ADME, cell-based. The gist of the method: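 SK-N-SH cells exposed to the 125I-labelled guanidine for 1 h, then washed with nonradioactive medium and PBS. Cells were either processed at once (1 h) or given fresh nonradioactive medium and returned to the incubator for 23 h (24 h). Subcellular fractions (cytoplasm, DNA) were counted by γ-counter. Values are mean and SD, n ≥ 3.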

Data set [6] has as its target T1, Sodium-dependent noradrenaline transporter (Homo sapiens, UniProt P23975). Briefly: Substrate activity at NET in human SK-N-SH cells assessed as inhibition of drug uptake by measuring MIBG IC50 incubated for 1 hr in presence of nonradioactive MIBG by gamma counting method. The class given is cell-based. A digest of the protocol: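 Exponentially growing SK-N-SH monolayers (endogenous NET) were exposed for 1 h to 125I-labelled guanidine plus nonradioactive MIBG over a range of concentrations. Cell-associated 125I was counted in a γ-counter, and the MIBG IC50 was estimated.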

The target in data set [7] is T1, Sodium-dependent noradrenaline transporter. Briefly: Substrate activity at NET in human SK-N-SH cells assessed as inhibition of drug uptake by measuring MIBG IC50 incubated for 1 hr in presence of nonradioactive MIBG at 37 degC by filtration based gamma counting method. In kind it is cell-based. The gist of the method: (§2)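 This was a cell-suspension competition assay. SK-N-SH cells in suspension were incubated with 125I-guanidine and graded nonradioactive MIBG, and uptake was read by filtration and γ-counting. Runs were done at 37 °C, or at 4 °C after cooling the cells on ice. The MIBG IC50 was estimated from the inhibition curves.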

The target is the same in data set [8]. Briefly: Substrate activity at NET in human SK-N-SH cells assessed as inhibition of drug uptake by measuring MIBG IC50 incubated for 1 hr in presence of nonradioactive MIBG at 4 degC by filtration based gamma counting method. In kind it is cell-based. The gist of the method: as §2
For data set [9], the system named is SK-N-SH. Briefly: Anticlonogenic activity against human SK-N-SH cells assessed as inhibition of reproductive integrity at 35 kBq/mL after 14 days by crystal violet staining based assay relative to control. Also noted: scale not given: the % may be the effect or the level left. In kind it is functional. A digest of the protocol: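 SK-N-SH cells exposed to 125I guanidine for 24 h, then harvested, replated at 500 live cells/flask and grown in nonradioactive medium for 14 days (up to 21 days at the highest levels). Colonies were stained with crystal violet and counted. Values are average (n ≥ 3) ± SD.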

Data set [10] relates to BE(2)-C. Briefly: Antiproliferative activity against human BE(2)-C cells assessed as extracellular concentration of 125I required to show 63% inhibition after 1 hr. The class given is cell-based. The gist of the method:
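BE(2)-C cells were treated for 1 h with several IDG concentrations, washed extensively, harvested with trypsin and replated for clonogenic assay. Cellular 125I uptake was measured per cell. D37 (63% kill) was estimated from survival versus extracellular concentration or intracellular content (mBq/cell). Values are average (std error).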

Data set [11] deals with SK-N-SH. Briefly: Anticlonogenic activity against human SK-N-SH cells assessed as number of colonies at 40 +/- 0.5 kBq/mL kBq/mL after 1 hr by crystal violet staining based assay. The class given is functional. The gist of the method: (§3)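 SK-N-SH cells exposed for 1 h to 125I-MIBG (39.3 ± 0.3 kBq/mL extracellular) or IDG (40 ± 0.5 kBq/mL). For the 1 h group, cells were washed with nonradioactive medium and PBS, harvested with trypsin and replated for the clonogenic assay. For the 24 h group, cells were washed, given fresh nonradioactive medium and incubated a further 23 h before plating. Colonies were counted.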

The subject of data set [12] is SK-N-SH. Briefly: Anticlonogenic activity against human SK-N-SH cells assessed as number of colonies at 40 +/- 0.5 kBq/mL kBq/mL after 24 hr by crystal violet staining based assay. The class given is functional. A digest of the protocol: as §3
A short description of data set [13]: Ratio of tumor to blood concentration in NCR nu/nu mouse xenografted with human BE(2)-C cells at 0.33 +/- 0.05 MBq administered intratumorally after 24 hrs by gamma counting method. The class given is ADME, tissue-based. To be noted: tumour, other. The gist of the method: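 Athymic Ncr nu/nu female and male mice bearing subcutaneous BE(2)-C xenografts received intratumor injections of the 125I agent. Tissues, tumor and blood were collected at 24 h and counted for radioactivity, expressed as %ID/g. Tumor-to-blood ratios were derived.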

Data set [14] relates to BE(2)-C. Briefly: Antitumor activity against human BE(2)-C cells xenografted with NCR nu/nu mouse assessed as tumor volume at 8.4 +/- 0.3 mBq administered intratumorally after 14 days (reference value: […]). In kind it is functional. The gist of the method:
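Athymic Ncr nu/nu female and male mice bearing subcutaneous BE(2)-C xenografts were randomized by lottery into untreated control and treatment groups. Treatment was a single intratumor injection of 8.4 ± 0.3 MBq/mouse. Tumor volumes were followed to day 7 (controls) or day 14. Doubling times were calculated from day 0 to 7 and day 0 to 14. Values are average ± std err.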

A short description of data set [15]: Dissociation constant, pKa of compound. In kind it is physicochemical.
Data set [16] is described as follows: Toxicity in NCR nu/nu mouse xenografted with human BE(2)-C cells assessed as effect on hemoglobin level at 8.41 +/- 0.32 mBq measured up to 166 hrs. The gist of the method: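 Athymic Ncr nu/nu female and male mice bearing subcutaneous BE(2)-C xenografts were randomized by lottery to untreated control or a single intratumor injection of 125I-guanidine (8.4 ± 0.3 MBq/mouse). Blood hemoglobin was measured in both groups and compared with the normal adult mouse range. Treated mice were terminated 14 days after injection.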

T1 sequence (P23975 whole entry): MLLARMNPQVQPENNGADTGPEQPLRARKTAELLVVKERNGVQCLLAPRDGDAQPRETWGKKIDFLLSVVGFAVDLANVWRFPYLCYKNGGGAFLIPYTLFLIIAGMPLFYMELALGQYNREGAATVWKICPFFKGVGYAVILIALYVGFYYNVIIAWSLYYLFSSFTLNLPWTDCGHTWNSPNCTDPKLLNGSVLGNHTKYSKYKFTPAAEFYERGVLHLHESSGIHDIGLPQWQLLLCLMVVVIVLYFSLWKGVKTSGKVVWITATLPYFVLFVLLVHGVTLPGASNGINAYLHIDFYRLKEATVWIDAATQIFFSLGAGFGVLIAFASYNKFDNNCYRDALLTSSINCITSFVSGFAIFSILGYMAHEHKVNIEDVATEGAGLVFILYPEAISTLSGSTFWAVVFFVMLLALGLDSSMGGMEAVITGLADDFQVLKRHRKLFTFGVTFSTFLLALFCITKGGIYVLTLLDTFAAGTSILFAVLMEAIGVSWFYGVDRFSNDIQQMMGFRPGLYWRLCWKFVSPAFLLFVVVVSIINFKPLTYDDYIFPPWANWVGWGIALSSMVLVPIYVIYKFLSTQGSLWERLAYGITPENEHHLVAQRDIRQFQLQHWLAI

On to `N=C(N)NCCCCCC(=O)O[C@H]1C[C@H](n2cc([125I])c(=O)[nH]c2=O)O[C@@H]1CO`, for which the remaining at 24 h was found to be 86% in data set [1] and 33% in [2]. In addition, the values for the half-life in [3] and in [4] were 3.54 min and 110 h, respectively. The Drug uptake in [5] was greater than 97%. The concentration for half-maximal inhibition (IC50) in data set [6] was found to be 76.2 µM; in [7], 35.2 µM; in data set [8], 22 µM. Besides, the Activity in [9] is on record as greater than 90%; in [10], 398 kBq/ml; in data set [11], 163; in data set [12], 97; in data set [14] it was 2.55 cm3; in data set [16], “Non-Toxic”. Also, in [13], the Ratio came out at 161. Moreover, in [15], the pKa turned out to be 12.1.
